According to ChEMBL document CHEMBL4043179, “Triple reuptake inhibitors: Design, synthesis and structure-activity relationship of benzylpiperidine-tetrazoles” (Bioorg Med Chem, 2017):

Assays:
Assay type in all cases: cell-based
[1] = target: T1, Sodium-dependent serotonin transporter (Homo sapiens, UniProt P31645); assay: Inhibition of re-uptake of [3H]-5-HT at human SERT at 10 uM expressed in HEK293 cells by liquid scintillation counting
Target sequence in this assay (P31645 whole entry, looked up): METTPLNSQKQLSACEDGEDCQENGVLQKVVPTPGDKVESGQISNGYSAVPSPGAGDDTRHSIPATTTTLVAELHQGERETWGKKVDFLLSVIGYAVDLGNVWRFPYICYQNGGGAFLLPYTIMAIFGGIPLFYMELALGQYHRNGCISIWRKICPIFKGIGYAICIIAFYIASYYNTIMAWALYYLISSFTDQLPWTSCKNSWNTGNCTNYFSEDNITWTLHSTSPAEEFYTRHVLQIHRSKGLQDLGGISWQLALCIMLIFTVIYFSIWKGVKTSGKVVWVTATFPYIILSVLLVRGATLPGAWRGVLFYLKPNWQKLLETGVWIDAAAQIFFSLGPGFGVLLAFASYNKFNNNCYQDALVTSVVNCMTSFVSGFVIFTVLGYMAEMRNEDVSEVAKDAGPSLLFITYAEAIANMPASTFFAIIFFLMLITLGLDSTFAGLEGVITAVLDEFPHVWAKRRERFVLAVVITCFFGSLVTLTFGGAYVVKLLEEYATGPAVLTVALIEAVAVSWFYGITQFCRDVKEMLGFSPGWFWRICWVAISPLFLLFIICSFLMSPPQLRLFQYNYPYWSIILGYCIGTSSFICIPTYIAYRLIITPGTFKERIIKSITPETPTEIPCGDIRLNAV

[2] = target: T2, Sodium-dependent noradrenaline transporter (Homo sapiens, UniProt P23975); assay: Inhibition of re-uptake of [3H]-NE at human NET at 10 uM expressed in HEK293 cells by liquid scintillation counting
[3] = target: T3, Sodium-dependent dopamine transporter (Homo sapiens, UniProt Q01959); assay: Inhibition of re-uptake of [3H]-DA at human DAT at 10 uM expressed in HEK293 cells by liquid scintillation counting
[4] = target: T1, Sodium-dependent serotonin transporter; assay: Inhibition of re-uptake of [3H]-5-HT at human SERT expressed in HEK293 cells by liquid scintillation counting
Target sequence in this assay (P31645 whole entry): as the sequence (P31645 whole entry, looked up) above

[5] = target: T2, Sodium-dependent noradrenaline transporter; assay: Inhibition of re-uptake of [3H]-NE at human NET expressed in HEK293 cells by liquid scintillation counting
How it was run: (§1)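 HEK-293 cells were grown in medium with fetal bovine serum and transfected with human DAT or NET. Uptake of radiolabelled [3H]-DA or [3H]-NE, each at 20 nM in the assay, was measured by liquid scintillation counting. The method follows a literature procedure with slight modification, and reference reuptake inhibitors were run alongside.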

[6] = target: T3, Sodium-dependent dopamine transporter; assay: Inhibition of re-uptake of [3H]-DA at human DAT expressed in HEK293 cells by liquid scintillation counting; how it was run: as §1

T2 sequence (P23975 whole entry): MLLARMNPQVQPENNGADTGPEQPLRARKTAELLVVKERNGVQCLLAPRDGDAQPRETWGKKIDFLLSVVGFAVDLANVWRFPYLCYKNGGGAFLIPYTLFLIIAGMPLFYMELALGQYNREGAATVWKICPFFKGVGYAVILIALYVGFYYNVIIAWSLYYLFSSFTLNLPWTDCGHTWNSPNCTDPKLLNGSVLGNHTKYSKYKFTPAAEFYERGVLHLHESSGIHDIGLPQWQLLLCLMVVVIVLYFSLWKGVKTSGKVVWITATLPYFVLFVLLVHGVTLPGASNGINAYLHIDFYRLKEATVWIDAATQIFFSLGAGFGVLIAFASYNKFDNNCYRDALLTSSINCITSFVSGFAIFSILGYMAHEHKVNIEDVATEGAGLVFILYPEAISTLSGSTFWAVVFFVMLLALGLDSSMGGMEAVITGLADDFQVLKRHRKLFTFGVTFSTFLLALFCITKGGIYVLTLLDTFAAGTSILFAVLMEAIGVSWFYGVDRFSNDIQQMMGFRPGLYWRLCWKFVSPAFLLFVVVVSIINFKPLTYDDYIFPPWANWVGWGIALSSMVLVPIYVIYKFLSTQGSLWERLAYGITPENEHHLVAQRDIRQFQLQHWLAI
T3 sequence (Q01959 whole entry): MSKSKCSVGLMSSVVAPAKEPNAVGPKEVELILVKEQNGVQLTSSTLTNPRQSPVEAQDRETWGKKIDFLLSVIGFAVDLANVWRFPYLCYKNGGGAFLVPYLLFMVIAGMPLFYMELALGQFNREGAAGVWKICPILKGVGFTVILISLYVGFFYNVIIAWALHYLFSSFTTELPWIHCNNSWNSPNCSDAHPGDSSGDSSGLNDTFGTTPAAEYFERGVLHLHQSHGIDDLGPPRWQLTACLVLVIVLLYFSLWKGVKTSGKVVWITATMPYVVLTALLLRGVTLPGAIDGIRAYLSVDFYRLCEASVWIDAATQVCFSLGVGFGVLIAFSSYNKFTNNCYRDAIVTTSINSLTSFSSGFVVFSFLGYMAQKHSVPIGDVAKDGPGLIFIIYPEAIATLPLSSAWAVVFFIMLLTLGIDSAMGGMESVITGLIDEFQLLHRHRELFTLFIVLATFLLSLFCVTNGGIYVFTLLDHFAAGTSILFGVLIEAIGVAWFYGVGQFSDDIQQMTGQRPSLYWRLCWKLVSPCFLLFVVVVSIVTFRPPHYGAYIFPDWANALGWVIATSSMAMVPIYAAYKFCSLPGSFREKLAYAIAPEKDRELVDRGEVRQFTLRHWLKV

## COc1ccc(-c2nnnn2CCCN2CCC(Cc3ccccc3)CC2)cc1
[1]
  inhibition: > 55%
[2]
  inhibition: > 55%
[3]
  inhibition: > 55%
[4]
  IC50: 4.05 µM
[5]
  IC50: 5.52 µM
[6]
  IC50: > 10 µM

## Clc1ccc(-c2nnnn2CCCN2CCC(Cc3ccccc3)CC2)cc1
[1]
  inhibition: > 55%
[2]
  inhibition: > 55%
[3]
  inhibition: > 55%
[4]
  IC50: 3.13 µM
[5]
  IC50: 2.58 µM
[6]
  IC50: 8.32 µM

## Brc1cccc(-c2nnnn2CCCN2CCC(Cc3ccccc3)CC2)c1
[1]
  inhibition: > 55%
[2]
  inhibition: > 55%
[3]
  inhibition: > 55%
[4]
  IC50: > 10 µM
[5]
  IC50: 4.34 µM
[6]
  IC50: > 10 µM

## Clc1cccc(-c2nnnn2CCCN2CCC(Cc3ccccc3)CC2)c1Cl
[1]
  inhibition: > 55%
[2]
  inhibition: > 55%
[3]
  inhibition: > 55%
[4]
  IC50: 3.96 µM
[5]
  IC50: 3.45 µM
[6]
  IC50: > 10 µM

## Clc1ccccc1-c1nnnn1CCCN1CCC(Cc2ccccc2)CC1
[1]
  inhibition: > 55%
[2]
  inhibition: > 55%
[3]
  inhibition: > 55%
[4]
  IC50: 1.32 µM
[5]
  IC50: 3.96 µM
[6]
  IC50: 6.55 µM

## FC(F)(F)c1cccc(-c2nnnn2CCCN2CCC(Cc3ccccc3)CC2)c1
[1]
  inhibition: > 55%
[2]
  inhibition: > 55%
[3]
  inhibition: > 55%
[4]
  IC50: 8.81 µM
[5]
  IC50: 5.1 µM
[6]
  IC50: 3.74 µM

## CC(=O)c1cccc(-c2nnnn2CCN2CCC(Cc3ccccc3)CC2)c1
[1]
  inhibition: > 55%
[2]
  inhibition: > 55%
[3]
  inhibition: > 55%
[4]
  IC50: 4.05 µM
[5]
  IC50: 3.08 µM
[6]
  IC50: 14.6 µM

## CC(=O)c1cccc(-c2nnnn2CCCN2CCC(Cc3ccccc3)CC2)c1
[1]
  inhibition: > 55%
[2]
  inhibition: > 55%
[3]
  inhibition: > 55%
[4]
  IC50: 0.54 µM
[5]
  IC50: 3 µM
[6]
  IC50: 5.04 µM

## c1ccc(CC2CCN(CCCn3nnnc3-c3cccc4ccccc34)CC2)cc1
[1]
  inhibition: > 55%
[2]
  inhibition: > 55%
[3]
  inhibition: > 55%
[4]
  IC50: 0.31 µM
[5]
  IC50: 2.51 µM
[6]
  IC50: 6 µM

## c1ccc(CC2CCN(CCn3nnnc3-c3cccc4ccccc34)CC2)cc1
[1]
  inhibition: > 55%
[2]
  inhibition: > 55%
[3]
  inhibition: > 55%
[4]
  IC50: > 10 µM
[5]
  IC50: > 10 µM
[6]
  IC50: > 10 µM

## c1ccc(CC2CCN(CCCn3nnnc3-c3ccccc3)CC2)cc1
[1]
  inhibition: > 55%
[2]
  inhibition: > 55%
[3]
  inhibition: > 55%
[4]
  IC50: 0.88 µM
[5]
  IC50: 3.03 µM
[6]
  IC50: 4.02 µM

## Brc1ccccc1-c1nnnn1CCCN1CCC(Cc2ccccc2)CC1
[1]
  inhibition: > 55%
[2]
  inhibition: > 55%
[3]
  inhibition: > 55%
[4]
  IC50: 5.13 µM
[5]
  IC50: 3.46 µM
[6]
  IC50: > 10 µM

## O=[N+]([O-])c1ccc(-c2nnnn2CCCN2CCC(Cc3ccccc3)CC2)cc1
[1]
  inhibition: > 55%
[2]
  inhibition: > 55%
[3]
  inhibition: > 55%
[4]
  IC50: 5.25 µM
[5]
  IC50: 5.02 µM
[6]
  IC50: > 10 µM

## Fc1ccc(-c2nnnn2CCCN2CCC(Cc3ccccc3)CC2)cc1
[1]
  inhibition: > 55%
[2]
  inhibition: > 55%
[3]
  inhibition: > 55%
[4]
  IC50: 2 µM
[5]
  IC50: 2.28 µM
[6]
  IC50: 3.29 µM

## Clc1cccc(-c2nnnn2CCCN2CCC(Cc3ccccc3)CC2)c1
[1]
  inhibition: > 55%
[2]
  inhibition: > 55%
[3]
  inhibition: > 55%
[4]
  IC50: 1.35 µM
[5]
  IC50: 3.59 µM
[6]
  IC50: 5.18 µM

## O=[N+]([O-])c1ccc(-c2nnnn2CCN2CCC(Cc3ccccc3)CC2)cc1
[1]
  inhibition: > 55%
[2]
  inhibition: > 55%
[3]
  inhibition: > 55%
[4]
  IC50: 1.24 µM
[5]
  IC50: 1.35 µM
[6]
  IC50: 1.98 µM
